Here are results for nine compounds from ChEMBL document CHEMBL5223167, “Synthesis of Novel Kidney-Type Glutaminase Allosteric Inhibitors Targeting the Critical Lys-320 Residue” (ACS Med Chem Lett, 2023).

Calls of active or inactive are those of the source. The rule behind the calls is not given here.

Series [1] can be described thus: Metabolic stability in mouse liver microsomes assessed as parent compound remaining measured for 2 hrs by HPLC analysis. It is filed as ADME, Microsome. The settings on record: read-out: Stability. In a few lines: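 Compound is incubated with mouse liver microsomes for 2 h. The parent level remaining is quantified by HPLC, with coumarin as the reference control.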

The target of series [2] is T1, Glutaminase kidney isoform, mitochondrial (Homo sapiens) (UniProt O94925).
T1 sequence (whole entry): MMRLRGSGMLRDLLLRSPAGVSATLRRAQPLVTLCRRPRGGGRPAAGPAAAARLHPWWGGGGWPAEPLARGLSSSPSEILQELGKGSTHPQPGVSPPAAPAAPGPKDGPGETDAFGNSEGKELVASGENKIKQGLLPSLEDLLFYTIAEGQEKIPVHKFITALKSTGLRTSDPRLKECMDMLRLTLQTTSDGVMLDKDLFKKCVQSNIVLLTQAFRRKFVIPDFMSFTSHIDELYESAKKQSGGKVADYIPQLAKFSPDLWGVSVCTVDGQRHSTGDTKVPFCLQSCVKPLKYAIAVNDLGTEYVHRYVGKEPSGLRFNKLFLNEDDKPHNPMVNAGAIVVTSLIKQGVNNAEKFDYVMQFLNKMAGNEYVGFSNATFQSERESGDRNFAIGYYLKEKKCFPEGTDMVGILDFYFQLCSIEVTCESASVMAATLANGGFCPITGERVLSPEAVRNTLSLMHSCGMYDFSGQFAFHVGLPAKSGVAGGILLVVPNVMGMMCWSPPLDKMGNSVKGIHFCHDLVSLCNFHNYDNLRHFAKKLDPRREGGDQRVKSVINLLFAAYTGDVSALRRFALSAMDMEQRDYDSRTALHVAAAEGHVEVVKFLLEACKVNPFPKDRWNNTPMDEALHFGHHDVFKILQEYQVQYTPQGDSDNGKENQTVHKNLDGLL
Kind of series: Covalent inhibition of wild type human KGA using glutamine as substrate at 10 uM preincubated for 0.5 hrs followed by substrate addition and measured after 4 hrs by EZMTT reagent based assay. The conditions noted are these: time 4.5 hrs. In a few lines:
(§1)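 Human KGA, either wild-type or the K320A mutant, is pre-incubated with or without compound at 10 μM before the enzyme activity assay.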

Series [3] addresses T2, Glutaminase kidney isoform, mitochondrial (Homo sapiens, UniProt O94925).
T2 sequence (O94925 whole entry): T1 sequence (whole entry)
Briefly: Binding affinity to wild type human KGA assessed as covalent bond formation by measuring dissociation constant by biomolecular interaction assay.

Series [4] concerns HCT-116. Kind of series: Antiproliferative activity against human HCT-116 cells assessed as growth rate at 1 uM measured after 2 to 24 hrs by EZMTT assay (reference value: 100%). It is filed as functional. The conditions noted are these: for growth at 1 µM: Homo sapiens, HCT-116, time 2-24 hrs, read-out: Activity.
The nature of series [5]: Clearance in ICR mouse at […], iv measured for 24 hrs by HPLC analysis. The settings on record: in vivo. It is filed as ADME, organism-based.
Series [6] can be described thus: Stability of compound. It is filed as physicochemical.
Series [7] concerns A549. Briefly: Inhibition of colony formation in human A549 cells assessed as reduction in number and size of colonies incubated for 14 days by crystal violet staining based assay. Type of series: functional, cell-based. The settings on record: dose 1-5 µM, time 14.0 day.
Series [8] in a line: Half life in ICR mouse at […], iv measured for 24 hrs by HPLC analysis. Type of series: ADME, organism-based. The settings on record: in vivo.
The species entered for series [9] is Homo sapiens. Kind of series: Covalent inhibition of human KGA K320A mutant using glutamine as substrate at 10 uM preincubated for 0.5 hrs followed by substrate addition and measured after 4 hrs by EZMTT reagent based assay. The settings on record: time 4.5 hrs. The procedure, abridged: as §1
Series [10] is filed under the species Homo sapiens. Kind of series: Binding affinity to alanine residue of human KGA K320A mutant assessed as covalent bond formation.
The species entered for series [11] is Homo sapiens. Briefly: Inhibition of biotinylated N-[6-[4-[5-[[2-(2-pyridyl)acetyl]amino]-1,3,4-thiadiazol-2-yl]butyl]pyridazin-3-yl]-2-[3-(trifluoromethoxy)phenyl]acetamide binding to human KGA K320A mutant by biomolecular interaction assay. The settings on record: dose 0-3 µM.
Series [12] relates to HCT-116. Briefly: Antiproliferative activity against human HCT-116 cells assessed as growth rate at 10 uM measured after 2 to 24 hrs by EZMTT assay (reference value: 100%). The settings on record: for growth at 10 µM: Homo sapiens, HCT-116, time 2-24 hrs, read-out: Activity. It is filed as functional.
For series [13], the system named is A549. Briefly: Induction of ROS production in human A549 cells at 5 to 10 uM incubated for 12 hrs by dichlorodihydro-fluorescein diacetate probe based fluorescence microscopic analysis. It is filed as functional, cell-based. The settings on record: dose 5-10 µM.
Series [14] has as its target T1, Glutaminase kidney isoform, mitochondrial (Homo sapiens). Briefly: Inhibition of biotinylated N-[6-[4-[5-[[2-(2-pyridyl)acetyl]amino]-1,3,4-thiadiazol-2-yl]butyl]pyridazin-3-yl]-2-[3-(trifluoromethoxy)phenyl]acetamide binding to wild type human KGA at >300 nM by biomolecular interaction assay.
Series [15] deals with HCT-116. Briefly: Antiproliferative activity against human HCT-116 cells assessed as growth rate at 3 uM measured after 2 to 24 hrs by EZMTT assay (reference value: 100%). It is filed as functional. The conditions noted are these: for growth at 3 µM: Homo sapiens, HCT-116, time 2-24 hrs, read-out: Activity.
Series [16] concerns the target Glutamate dehydrogenase 1, mitochondrial (Bos taurus) (UniProt P00366). Kind of series: Inhibition of bovine GDH using glutamate as substrate preincubated for 0.5 hrs followed by substrate addition and further incubated for 1 hr in presence of NADP+ by EZMTT reagent based assay.
The target in series [17] is T2, Glutaminase kidney isoform, mitochondrial. Briefly: Inhibition of human KGA using glutamine as substrate preincubated for 0.5 hrs followed by substrate addition and measured after 4 hrs by EZMTT reagent based assay.
Series [18] deals with HCT-116. Kind of series: Antiproliferative activity against human HCT-116 cells assessed as inhibition of cell growth by measuring fold improvement in IC50 incubated for 5 days by EZMTT assay relative to control. Type of series: functional. The settings on record: time 5 day.
The test system of the next series is H22. Kind of series: Antiproliferative activity against mouse H22 cells assessed as inhibition of cell growth by measuring fold improvement in IC50 incubated for 5 days by EZMTT assay relative to control. It is filed as functional. The settings on record: time 5 day.

Glutamate dehydrogenase 1, mitochondrial (Bos taurus), sequence (P00366 whole entry, canonical isoform): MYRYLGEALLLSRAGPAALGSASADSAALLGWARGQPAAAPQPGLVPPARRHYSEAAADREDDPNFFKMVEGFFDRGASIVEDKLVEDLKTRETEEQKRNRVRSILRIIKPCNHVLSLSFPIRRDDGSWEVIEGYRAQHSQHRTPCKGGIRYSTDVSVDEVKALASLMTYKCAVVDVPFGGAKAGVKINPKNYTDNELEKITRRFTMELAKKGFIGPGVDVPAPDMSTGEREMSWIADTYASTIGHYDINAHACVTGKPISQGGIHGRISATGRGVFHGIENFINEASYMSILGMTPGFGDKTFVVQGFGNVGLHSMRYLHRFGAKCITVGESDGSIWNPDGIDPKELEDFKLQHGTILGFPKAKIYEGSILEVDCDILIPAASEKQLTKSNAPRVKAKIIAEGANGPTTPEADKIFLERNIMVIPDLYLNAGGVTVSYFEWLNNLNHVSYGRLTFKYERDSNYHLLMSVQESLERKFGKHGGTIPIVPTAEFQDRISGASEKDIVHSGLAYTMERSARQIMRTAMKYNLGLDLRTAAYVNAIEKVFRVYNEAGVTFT

For `O=c1ccc2ccccc2o1` [COUMARIN], the remaining at 2 h in [1] stood at 61%.
With `O=C(/C=C/c1ccc2c(c1)OCO2)Nc1ccc(CCCCc2nnc(NC(=O)Cc3ccccn3)[se]2)nn1`, the inhibition is 100% in series [2], “Dose-Dependent Effect” in the series with A549 [7] and “Dose-Dependent Effect” in the series listed under Homo sapiens [11]. Besides, the Kd in series [3] is not above 0.001 nM. Also, the growth at 1 µM in the series on HCT-116 [4] is 14.3%. In series [5], this compound showed a clearance of 327 mL/min/kg. Moreover, the remaining at 2 h in [1] came to 74%. Besides, the Stability entry in series [6] is “Stable”. In series [8], this compound had a half-life of 4.89 h. Further, the inhibition result (in the series listed under Homo sapiens [9]; in [16]) was “inactive” in each case. The outcome in the series filed under Homo sapiens [10] was inactive. Besides, the growth at 10 µM with HCT-116 [12] amounted to 6.3%. The outcome in the series on A549 [13] was Active. Further, the inhibition result in series [14] is “Active”. Moreover, the growth at 3 µM in the series with HCT-116 [15] amounted to 6%. In series [17], this compound yielded a half-maximal inhibitory concentration (IC50) of 50 nM.
With `C=CC(=O)Nc1ccc(CCCCc2nnc(NC(=O)Cc3ccccn3)s2)nn1`, in series [6], the Stability result is listed as “Unstable”. For the same compound, the inhibition entry in series [16] was “inactive”.
The like results for `C=C(C(=O)Nc1ccc(CCCCc2nnc(NC(=O)Cc3ccccn3)[se]2)nn1)c1cccc(OC(F)(F)F)c1` were, in that order, “Unstable” and “inactive”.
With `O=C(/C=C/c1ccc2c(c1)OCO2)Nc1ccc(CCCCc2nnc(NC(=O)Cc3ccccn3)s2)nn1`, the inhibition is 100% in series [2], “Dose-Dependent Effect” in the series with A549 [7] and “Dose-Dependent Effect” in the series filed under Homo sapiens [11]. Besides, the Kd in [3] was not above 0.001 nM. Moreover, the growth at 1 µM with HCT-116 [4] turned out to be 11.9%. The same compound gave a clearance in [5] of 582 mL/min/kg. For the same compound, the remaining at 2 h in series [1] was 83%. The Stability result in [6] is recorded as “Stable”. The half-life in series [8] is 3.37 h. Also, the inhibition result (in the series filed under Homo sapiens [9]; in [16]) was “inactive” throughout. In the series listed under Homo sapiens [10], the outcome was inactive. Further, the “fold change (FC)” value is listed as 3 with HCT-116 [18] and 30 with H22. In addition, the growth at 10 µM in the series on HCT-116 [12] is 6.1%. In the series on A549 [13], the outcome was Active. Besides, the inhibition entry in [14] is “Active”. In the series with HCT-116 [15], the growth at 3 µM stood at 7.6%. The compound further registered an IC50 in series [17] of 28 nM.
As to `C=CC(=O)Nc1ccc(CCCCc2nnc(NC(=O)Cc3cc4ccccc4n3C)s2)nn1`, the Stability result in [6] is on record as “Unstable”. Further, the inhibition result in [16] was “inactive”.
The corresponding values for `O=C(/C=C/c1cc(F)ccc1F)Nc1ccc(CCCCc2nnc(NC(=O)Cc3ccccn3)[se]2)nn1` are “Unstable” and “inactive”.
With `O=C(Cc1cccc(OC(F)(F)F)c1)Nc1ccc(CCCCc2nnc(NC(=O)Cc3ccccn3)s2)nn1`, the Activity amounted to 19.1% with HCT-116 [4] (time 2-24 hrs), 14.1% with HCT-116 [12] (time 2-24 hrs) and 17% in the series with HCT-116 [15] (time 2-24 hrs). Further, in series [16], the inhibition entry is “inactive”.
Regarding `C=CC(=O)Nc1ccc(CCCCc2nnc(NC(=O)Cc3ccccn3)[se]2)nn1`, the Stability entry in series [6] is on record as “Unstable”. For the same compound, in series [16], the inhibition entry was “inactive”.
